Hits are enriched below; roughly 3.7% of the tested compounds scored in any of these assays.
KCNK9 block = inhibitors of human KCNK9 two-pore domain potassium channel. Q9NPC2. HEK293 KCNK9, FluxOR thallium flux fluorescence; stronger effect = lower value. B-score at 10 µM. 310,000 compounds, 1.2% hits. AID 488922;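 active = ratio B-score over 3 SD below the library mean, with starting fluorescence within 5 SD of its mean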;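 also: negative B-score means less thallium flux so channel inhibition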
KCNQ1 pot = potentiates or activates the human KCNQ1 potassium channel. CHO-K1 KCNQ1, thallium flux FluxOR fluorescence; stronger effect = higher value. B-score at 10 µM. 310,000 compounds, 0.35% hits;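 active = fluorescence ratio B-score, a plate-corrected score, at least three library SD, with initial intensity B-score within 5 SD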
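Material: CHO-K1 cells stably expressing KCNQ1. Medium: assay buffer for compound exposure, DMSO matched across wells. Reagent: K+/Tl+ depolarizing stimulus. Compound dosing: single-concentration screen. Times: 37 °C overnight plating, 90-min dark dye load, 20-min compound pretreatment. Technique: FluxOR Tl+ flux fluorescence.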
KCNK3 inh = human KCNK3 channel inhibition, primary screen; 340,000 compounds, 0.84% hits; CHO-KCNK3 thallium flux, FluxOR fluorescence; stronger effect = lower value; B-score at 10 µM;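 active = B-score under library mean minus 4 SD, starting fluorescence ratio at most library mean plus 5 SD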;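 also: more negative B-score means stronger inhibition of thallium flux through KCNK3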
Target sequence (O14649 whole entry, looked up): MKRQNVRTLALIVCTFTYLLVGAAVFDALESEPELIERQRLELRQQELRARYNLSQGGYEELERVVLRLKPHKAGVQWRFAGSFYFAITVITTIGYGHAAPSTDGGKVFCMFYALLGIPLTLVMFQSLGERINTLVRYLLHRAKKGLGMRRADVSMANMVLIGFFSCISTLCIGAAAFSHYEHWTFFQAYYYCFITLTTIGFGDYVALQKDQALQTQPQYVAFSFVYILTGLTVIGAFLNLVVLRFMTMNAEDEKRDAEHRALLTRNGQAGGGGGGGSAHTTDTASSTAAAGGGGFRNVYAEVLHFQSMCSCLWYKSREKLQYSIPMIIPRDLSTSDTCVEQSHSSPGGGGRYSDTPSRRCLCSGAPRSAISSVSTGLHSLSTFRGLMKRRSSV
KCNQ1 inh = human KCNQ1 channel inhibition. P51787. CHO-K1 KCNQ1, FluxOR thallium flux fluorescence; stronger effect = higher value. B-score at 10 µM. 310,000 compounds, 1.3% hits;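 active = compounds whose thallium flux B-score, printed positive for inhibition, exceeds three library SD while starting fluorescence stays within three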;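 also: channel opened by potassium depolarization with thallium stimulus after 20 min compound exposure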
hERG protect = hERG (human) protection from proarrhythmic block; CHO-hERG, FluxOR thallium flux, dofetilide IC70 present; activation (rescue from dofetilide block), less the hit threshold, % at 10 µM; 310,000 compounds, 0.51% hits;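 active = activation above the mean of controls blocked by dofetilide plus 5 SD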;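 also: thallium influx through hERG after potassium depolarization seen as dye fluorescence rise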
Kir21 inh = Kir2.1 (mouse) channel inhibition. P35561. HEK293-Kir2.1, FluxOR thallium flux fluorescence; stronger effect = lower value. B-score at 10 µM. 310,000 compounds, 0.85% hits. AID 1672;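 active = fluorescence ratio B-score at or below minus 3 SD of library scores, with starting-brightness B-score within 2 SD, cut at about -4.2 in these data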;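 also: channel flux triggered by added potassium and thallium sulfate stimulus; B-score of peak minus minimum fluorescence over baseline after thallium stimulus; more negative B-score means stronger Kir2.1 block with less thallium influx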
Target sequence (P35561 whole entry, looked up): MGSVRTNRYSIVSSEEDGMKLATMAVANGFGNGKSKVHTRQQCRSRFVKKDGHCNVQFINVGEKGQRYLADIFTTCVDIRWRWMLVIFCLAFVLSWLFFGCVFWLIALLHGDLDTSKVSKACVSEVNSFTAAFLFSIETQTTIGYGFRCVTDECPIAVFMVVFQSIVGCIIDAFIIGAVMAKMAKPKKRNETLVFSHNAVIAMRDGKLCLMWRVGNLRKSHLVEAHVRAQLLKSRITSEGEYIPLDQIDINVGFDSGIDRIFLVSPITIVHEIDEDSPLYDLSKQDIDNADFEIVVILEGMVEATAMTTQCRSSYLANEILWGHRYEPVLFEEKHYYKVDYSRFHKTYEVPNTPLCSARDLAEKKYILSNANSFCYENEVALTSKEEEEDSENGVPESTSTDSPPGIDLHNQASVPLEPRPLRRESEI
KCNQ1 inh valid = confirmation of human KCNQ1 potassium channel inhibitors. shares compounds with KCNQ1 inh. KCNQ1 cell line, FluxOR thallium flux fluorescence. AID 588353. 1,600 compounds, 93% hits. inhibition, % at 10 µM;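 active = primary screen active, with duplicate mean exceeding buffer control mean plus 3 SD of buffer wells, cut at about 28% in these data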;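 also: 0% = buffer control ratio and 100% = XE991 inhibitor control ratio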
CHO KCNQ1 ctr = KCNQ1 inhibitor counter-screen hit in parental CHO cells; AID 588366; fluorescence ratio (Tl flux) at 10 µM; 1,600 compounds, 21% hits; shares compounds with KCNQ1 inh; parental CHO-K1, FluxOR thallium flux fluorescence ratio; stronger effect = lower value; zero means no signal rise above baseline;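 active = mean of duplicate thallium-flux fluorescence ratios in parental host cells more than 5 SD below the buffer control mean, cut at about 0.38 in these data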;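 also: ratio is peak minus minimum fluorescence divided by baseline fluorescence; actives read low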
KCNQ1 ephys val = human KCNQ1 inhibition validated by electrophysiology; shares compounds with KCNQ1 inh; KCNQ1-CHO cells, automated patch clamp current; calls only at 10 µM; 490 compounds, 20% hits;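 active = KCNQ1 current drop exceeding 3 SD of negative control wells, seen in both duplicate runs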;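 also: steady state current during a 2 s step from -80 to +40 mV; negative values mean current inhibition and positive values mean potentiation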
KCNQ2 spec = rat KCNQ2 inhibition in KCNQ1 inhibitor specificity screen | 1,600 compounds, 71% hits | inhibition, % at 10 µM | shares compounds with KCNQ1 inh | KCNQ2 cells, FluxOR thallium flux fluorescence | AID 651746;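 active = mean percent inhibition of the KCNQ2 thallium signal more than 5 SD above the buffer-only control wells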;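 also: KCNQ2 expressed in CHO cells; 0% = buffer control wells and 100% = XE-991 inhibitor control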
KCNQ1-KCNE1 inh = human KCNQ1/KCNE1 inhibition in KCNQ1 specificity screen; shares compounds with KCNQ1 inh; KCNQ1/KCNE1 cells, FluxOR thallium flux fluorescence; inhibition, % at 10 µM; 1,600 compounds, 77% hits; AID 652147;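 active = mean percent inhibition of duplicate wells above the buffer-only control mean plus 3 SD of those controls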;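 also: 0% = buffer only wells and 100% = XE-991 inhibitor control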
KCNK9 block conf = confirmation of human KCNK9 potassium channel inhibitors | inhibition, % at 10 µM | shares compounds with KCNK9 block | 4,900 compounds, 43% hits | HEK293 KCNK9 cells, FluxOR thallium flux fluorescence;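 active = thallium signal inhibited by more than 5 SD of the compound-free buffer control wells, on both duplicate plates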;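 also: 0% = assay buffer control wells without compound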
Kir21 sel = tests whether KCNK9 modulators also affect mouse Kir2.1 | inhibition, % at 10 µM | AID 492993 | 4,900 compounds, 4% hits | shares compounds with KCNK9 block | Kir2.1 cells, FluxOR thallium flux fluorescence;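 active = thallium signal drop more than 5 SD beyond the mean of the no-compound control wells, seen in both duplicate plates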;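 also: signal is fluorescence rise after thallium addition divided by baseline fluorescence; plate controls were assay buffer only for no effect and full block by chlorpromazine control for full effect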
HEK293 Tl ctr = non-induced cell nonspecific activity of KCNK9 modulators | non-induced KCNK9-HEK293, FluxOR thallium flux | shares compounds with KCNK9 block | AID 492997 | 4,900 compounds, 40% hits | inhibition, % at 10 µM;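 active = thallium signal drop beyond 5 SD of the untreated control mean, on both duplicate plates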;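 also: plate controls were buffer only IC0 wells for no effect and SID17386958 at its maximal inhibitory level for full effect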
KCNK3 confirm = human KCNK3 channel inhibition, confirmation assay. shares compounds with KCNK3 inh. ratio percent of control, % at 10 µM. 2,400 compounds, 99% hits. CHO-KCNK3 thallium flux, FluxOR fluorescence; 0% buffer, 100% carvedilol maximal block;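 active = ratio percent of control, averaged over triplicates, above buffer control mean plus 5 SD, cut at about 64% in these data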;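 also: ratio is the fluorescence rise from min to max over baseline after thallium stimulus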
KCNK3 uninduced = KCNK3 inhibitor counter-screen hit in non-induced cells. shares compounds with KCNK3 inh. non-induced KCNK3 parental cells, FluxOR thallium flux; stronger effect = lower value. thallium flux ratio (lower = more inhibition) at 10 µM. 2,400 compounds, 40% hits;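 active = thallium flux ratio, averaged over three wells, more than 5 SD below the buffer control mean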;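 also: host cells are CHO cells without KCNK3 induction; ratio is peak minus trough fluorescence over baseline then normalized to buffer controls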
* marks the source's active call; other numbers are inactive results; i = inactive; . = not tested or not shown; + = active, no number.

SMILES	KCNK9 block	KCNQ1 pot	KCNK3 inh	KCNQ1 inh	hERG protect	Kir21 inh	KCNQ1 inh valid	CHO KCNQ1 ctr	KCNQ2 spec	KCNQ1-KCNE1 inh	KCNK9 block conf	Kir21 sel	HEK293 Tl ctr	KCNK3 confirm	KCNK3 uninduced	others
COc1ccc(NC(=O)CSc2nnc(-c3ccncc3)o2)c([N+](=O)[O-])c1	i	i	i	i	-3.8	-0.93	.	.	.	.	.	.	.	.	.
Cc1ccc(C)c(N2CCN(C(=O)CCS(=O)(=O)c3ccc4c(c3)oc(=O)n4C)CC2)c1	i	i	i	i	-8.7	0.85	.	.	.	.	i	i	i	.	.
CC1CC(NC(=O)c2cc3c(=O)n4ccccc4nc3n2C)CC(C)(C)C1 (stereo unspecified)	i	i	-9.23*	6*	-7.5	-0.87	38.5*	0.417	101.0%*	i	.	.	.	95.7*	i
O=C(Cc1cccs1)NCCSc1c(-c2ccc(Cl)cc2)[nH]c2ccccc12	-13.8*	i	-14.4*	19*	-16.9	1.24	134.0*	0.345*	124.0%*	186.0%*	53.5%*	i	32.0%*	132.0*	0.146*
Cc1onc(-c2ccccc2Cl)c1C(=O)NC(=S)NCc1cccnc1	i	i	i	i	-11.9	-0.92	.	.	.	.	i	i	i	.	.
COc1ccc(C(=O)CCC(=O)N2CCN(c3cc(C)ccc3C)CC2)cc1	i	i	i	i	-2.5	-1.54	.	.	.	.	i	i	i	.	.
N#Cc1c(NC(=O)C(=O)NCCCN2CCOCC2)sc2c1CCC2	i	i	i	i	-11.4	-0.97	.	.	.	.	.	.	.	.	.
COc1cccc(-c2cc3nc4c(c(NCC(C)(C)CN(C)C)n3n2)CCCC4)c1	i	i	-10.1*	9*	-9.5	0.8	86.5*	0.451	95.0%*	116.5%*	.	.	.	120.0*	i
CCCCNC(=S)N1CCn2cccc2C1c1ccc(F)cc1 (stereo unspecified)	-13.6*	i	-9.7*	6*	-23.0	0.33	92.5*	0.418	81.3%*	70.5%*	55.5%*	i	41.0%*	134.0*	0.147*	KCNQ1 ephys val=i
Clc1cccc(N2CCN(Cc3nc(-c4ccccc4)no3)CC2)c1	i	i	i	i	-6.8	-0.04	.	.	.	.	i	i	i	.	.
C/C(=C\c1ccccc1)CN1CCN(c2ccccc2)CC1	i	i	i	i	-13.1	0.17	.	.	.	.	i	i	i	.	.
Cc1onc(-c2ccc(Cl)cc2Cl)c1-c1csc(N/N=C/c2ccccc2Cl)n1	i	i	i	i	-4.2	-0.48	.	.	.	.	.	.	.	.	.
O=C(Nc1ccc(OC(F)F)c(Cl)c1)c1cccc(OC(F)F)c1	-11.6*	i	-11*	12*	-28.9	0.7	105.5*	0.521	i	43.0%*	54.5%*	i	i	120.0*	i	KCNQ1 ephys val=+
Cc1ccccc1OCC(O)Cn1c(=N)n(Cc2ccccc2)c2ccccc21 (stereo unspecified)	i	i	-12.3*	12*	-25.9	-12.2*	130.0*	0.407	99.0%*	i	.	.	.	124.7*	i	KCNQ1 ephys val=i
Cc1csc2c(N3CCN(C(=O)c4ccc(C(C)(C)C)cc4)CC3)ncnc12	i	i	-9.77*	9*	-21.4	0.09	138.5*	0.304*	137.3%*	169.5%*	.	.	.	130.0*	i
COC(=O)CSc1nc(C2CC2)cc(C(F)(F)F)c1C#N	i	i	i	i	-12.0	-1.96	.	.	.	.	.	.	.	.	.
CCN(CC)S(=O)(=O)c1cc(NC(=O)C2CCN(c3ncnc4sc(C)c(C)c34)CC2)ccc1Cl	i	i	-9.55*	6*	-16.6	1.3	58.0*	0.459	72.0%*	95.0%*	.	.	.	102.0*	0.157*
CC(C)OC(=O)CSc1nnc(SCc2cccc3ccccc23)s1	i	i	i	i	-5.5	0.43	.	.	.	.	i	i	i	.	.
CCCn1cc(CN2CCCC(C(=O)c3cccc(OC(C)C)c3)C2)c(C)n1 (stereo unspecified)	i	i	i	i	-8.0	0.01	.	.	.	.	i	i	i	.	.
CNc1nnc(CSc2nc(C)cc(C)n2)s1	i	i	i	i	-4.6	1.23	.	.	.	.	36.0%*	i	i	.	.
CC(NC(=O)Cn1nc(C(F)(F)F)c2c1CCC2)c1ccccc1 (stereo unspecified)	i	i	i	i	-4.3	-0.17	.	.	.	.	i	i	30.5%*	.	.
Clc1ccc(CNC2CCCC2)c(Cl)c1	i	i	i	i	-5.5	-1.08	.	.	.	.	.	.	.	.	.
CC1=Nc2ccccc2/C1=C/c1sc(=S)n(-c2cccc(C(=O)O)c2)c1O	i	i	-11.4*	15*	4.0	-6.31	105.5*	0.342*	i	i	.	.	.	145.3*	0.114*
CCN(C(=O)c1ccccc1)c1ccc([N+](=O)[O-])cc1	i	i	i	i	-2.4	1.11	.	.	.	.	.	.	.	.	.
CCCCNC(=O)c1onc(CSc2cc(C)cc(C)c2)c1C(=O)NCCCC	i	i	i	i	-7.3	0.41	.	.	.	.	i	i	i	.	.
O=C(COC(=O)Cc1ccccc1F)NCCNC(=O)COC(=O)Cc1ccccc1F	i	i	i	i	-8.6	-2.53	.	.	.	.	.	.	.	.	.

Source: PubChem BioAssay (Johns Hopkins Ion Channel Center)
